Compound activity: PubChem, several laboratories
DAGLB inhibitor: diacylglycerol lipase beta (human) inhibition. 0.059% of 340,000 active. HEK293T DAGLB membrane lysate, EnzChek fluorogenic substrate. AID 504411. inhibition, % at 5.17 µM. Q8NCG7; in the data active = inhibition above about 34%;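 note: 0% = enzyme with vehicle and 100% = wells lacking enzyme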
TAAR1 agonist: agonists of human TAAR1; Q96RJ0; activation, % at 3 µM; AID 624467; 0.99% of 360,000 active; CHO RD-HGA16 TAAR1, Fluo-8 calcium fluorescence; vehicle wells 0%, saturating PEA agonist 100%;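 active = activation above the mean activation of all test compounds in the run plus 3 SD, cut at about 38% in these data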
Target sequence (Q96RJ0 whole entry, looked up): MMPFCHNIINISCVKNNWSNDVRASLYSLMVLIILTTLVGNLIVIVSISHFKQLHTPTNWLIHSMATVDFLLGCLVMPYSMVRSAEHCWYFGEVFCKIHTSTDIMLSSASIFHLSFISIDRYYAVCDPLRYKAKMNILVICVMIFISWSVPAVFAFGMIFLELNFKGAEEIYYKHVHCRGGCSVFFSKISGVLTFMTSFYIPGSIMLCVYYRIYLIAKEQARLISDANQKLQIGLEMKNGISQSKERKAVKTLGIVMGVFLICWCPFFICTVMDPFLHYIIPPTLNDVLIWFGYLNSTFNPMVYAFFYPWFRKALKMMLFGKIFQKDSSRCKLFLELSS
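Benchmarks: low control DMSO, high control PEA (EC100); System: CHO RD-HGA16 cells carrying human TAAR1 plus Gα16; Detection: Fluo-8 fluorescence, 5 s baseline then 140 s kinetic read; Schedule: 17-24 h plating, Fluo-8 75 min 37 °C, 30 min RT; Read-out basis: % activation from peak over basal fluorescence ratio, DMSO-to-PEA scaled.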
GPR7 antagonist: antagonists of human GPR7 (neuropeptides B/W receptor 1) | P48145 | GPR7-expressing cells, fluorescence antagonist assay | inhibition, % at 4.4 µM | 1.1% of 290,000 active | AID 1861; in the data active = inhibition above about 16%, passing the limit was not always enough;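 note: cells stimulated with the agonist NPW; 0% = agonist with vehicle and 100% = vehicle without agonist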
Target sequence (P48145 whole entry, looked up): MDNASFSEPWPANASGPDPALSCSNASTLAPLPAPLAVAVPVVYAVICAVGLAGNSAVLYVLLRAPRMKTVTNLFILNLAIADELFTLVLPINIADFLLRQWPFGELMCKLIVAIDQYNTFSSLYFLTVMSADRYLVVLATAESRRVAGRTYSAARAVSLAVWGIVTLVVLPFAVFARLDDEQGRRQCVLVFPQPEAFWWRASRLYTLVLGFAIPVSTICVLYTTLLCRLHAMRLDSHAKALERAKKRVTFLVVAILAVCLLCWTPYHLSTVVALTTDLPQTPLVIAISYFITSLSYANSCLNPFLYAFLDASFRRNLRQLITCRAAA
TAAR1 antag: antagonists of human TAAR1 | AID 624466 | 1.5% of 360,000 active | Q96RJ0 | inhibition, % at 3 µM | CHO RD-HGA16 TAAR1, Fluo-8 calcium fluorescence, antagonist;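 active = inhibition above a per-plate cutoff, the mean inhibition of test compounds on that plate plus 3 SD, cut at about 49% in these data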;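 note: 0% = DMSO plus EC80 beta-PEA response and 100% = DMSO alone without agonist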
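System: RD-HGA16 CHO cells with stable hTAAR1 and Gα16 | Probe or stimulus: EC80 β-phenethylamine stimulus | Dosing: 3 µM, single point | Times: Dye loading 75 min at 37 °C, then 30 min room temperature | Measured by: Fluo-8 calcium-sensitive fluorescence | Read-out basis: % inhibition of agonist calcium response | Replicates: n of 1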
MPTP block: inhibitors of mitochondrial permeability transition pore; isolated mouse mitochondria, Ca2+ swelling absorbance, 30 min; inhibition, % at 10 µM; 1.4% of 360,000 active; AID 602449;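 active = inhibition of 50% or more, scaled per plate between neutral and stimulator controls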;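 note: 0% = DMSO wells given calcium and 100% = 1 mM EGTA wells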
MPTP counter: Rhodamine 123 counter-screen of mitochondrial pore hits. shares compounds with MPTP block. isolated mitochondria, membrane potential, Rhodamine 123 fluorescence. inhibition, % at 10 µM. 78% of 5,000 active; in the data active = inhibition above about 22%;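 note: 0% = DMSO vehicle and 100% = positive control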
MPTP abs DR: dose response confirmation of mitochondrial permeability transition pore inhibitors; shares compounds with MPTP block; isolated mitochondria swelling, absorbance; IC50, µM; 58% of 780 active; AID 651561; in the data active = IC50 below about 20 µM
MPTP counter DR: counter-screen for mitochondrial permeability transition pore inhibitors, dose response | shares compounds with MPTP block | isolated mitochondria counterscreen, fluorescence read-out | IC50, µM | 49% of 780 active; in the data active = IC50 below about 80 µM
Starred values were filed as active, the others as inactive. Rows were chosen to be rich in hits. Some 4% of all compounds tested hit in one or more screens of this group.

Screening CCOc1ccc(Oc2cc(N)cc([N+](=O)[O-])c2)cc1 returned DAGLB inhibitor 5, TAAR1 agonist 1, GPR7 antagonist -5, TAAR1 antag 24 and MPTP block 2.
For CCN(CC)C(=O)C1=C(C)N(CCCN2CCCC2=O)C(=O)C(CC(=O)NC2CCCC2)C1 (stereo unspecified) the results were DAGLB inhibitor -1, TAAR1 agonist 1, TAAR1 antag -22 and MPTP block 0.
For Cc1nc2nc(C)n(CCN3CCOCC3)c(=O)c2c(-c2cccc([N+](=O)[O-])c2)c1C(=O)CCCCCCCCCCN1CCC(c2ccccc2)(c2ccccc2)CC1 the results were DAGLB inhibitor 7, TAAR1 agonist 18, TAAR1 antag 49*, MPTP block 59* and MPTP counter 107*.
`CC(C)CC1C(=O)N(Cc2cn(CCC3OCCO3)nn2)CCS(=O)(=O)N1Cc1ccc(-c2ccc(Cl)c(Cl)c2)cc1` (stereo unspecified) gave DAGLB inhibitor -3, TAAR1 agonist 5, TAAR1 antag 28 and MPTP block -1.
For O=[N+]([O-])c1c(O)c(Cl)cc(Cl)c1Cl (tested in a mixture with another compound) the results were DAGLB inhibitor 13, TAAR1 agonist 24, TAAR1 antag -10, MPTP block 78* and MPTP counter 86*.
`COc1cccc(NC(=O)C2(C)CCN2C(=O)CC2CCCC2)c1` (stereo unspecified) gave TAAR1 agonist 4, TAAR1 antag -1 and MPTP block 1.
`CCN(CC)C(=O)C1=C(C)N(CCCOC)C(=O)C(CC(=O)NC(c2ccccc2)c2ccccc2)C1` (stereo unspecified) gave DAGLB inhibitor 1, TAAR1 agonist 1, TAAR1 antag 5 and MPTP block -1.
C=CCN(c1ccccc1)S(=O)(=O)c1cccc(C(=O)Nc2nnc(SCC)s2)c1 was read as DAGLB inhibitor 5, TAAR1 agonist -1, GPR7 antagonist -5, TAAR1 antag -29, MPTP block 67* and MPTP counter 67*.
Cc1nn(C)c(C)c1/C=N/NC(=O)C(C)(C)Oc1ccc(Cl)cc1 was read as DAGLB inhibitor 1, GPR7 antagonist 0 and MPTP block -1.
Screening CCOC(=O)N1CCN(c2ncnc3c2[nH]c2ccc(F)cc23)CC1 returned DAGLB inhibitor 0, TAAR1 agonist 23, GPR7 antagonist 10, TAAR1 antag 17, MPTP block 98* and MPTP counter 84*.
Cc1cc(Cn2nc(-c3ccccc3)cc2C(=O)NCc2cccc(C(F)(F)F)c2)on1 was read as DAGLB inhibitor -14, TAAR1 agonist 10, TAAR1 antag 28, MPTP block 63* and MPTP counter 98*.
COc1ccc(C(NC(=O)C2CCCCC2)c2c(O)ccc3ccccc23)cc1 (stereo unspecified) was read as DAGLB inhibitor -4, TAAR1 agonist 3, GPR7 antagonist 0, TAAR1 antag -5, MPTP block 81* and MPTP counter 69*.
For O=C(N[C@@H](Cc1cccnc1)C(=O)N1CCC[C@H]1C(=O)NCCc1ccccc1Cl)c1ccco1 the results were TAAR1 agonist 30 and TAAR1 antag 12.
Screening CCOc1ccc(N=C2SCC(=O)N2CC)cc1 returned DAGLB inhibitor -2, TAAR1 agonist 1, GPR7 antagonist -6, TAAR1 antag -17 and MPTP block 2.
`CN(C)CCN=Cc1c(O)n(Cc2ccccc2)c(=O)c2ccccc12` gave DAGLB inhibitor 2, TAAR1 agonist 4, GPR7 antagonist 2, TAAR1 antag -10 and MPTP block 0.
`Cc1cc(NC(=S)Nc2cccnc2)ccc1Br` gave DAGLB inhibitor -1, TAAR1 agonist 9, GPR7 antagonist -9, TAAR1 antag 8, MPTP block 88* and MPTP counter 72*.
For CCC(Sc1nc(C)cc(=O)[nH]1)C(=O)Nc1sc2c(c1C#N)CCCC2 (stereo unspecified) the results were DAGLB inhibitor 5, TAAR1 agonist 40*, GPR7 antagonist -8, TAAR1 antag -32, MPTP block 58* and MPTP counter 69*.
c1cncc(Oc2ccc(NCCc3c[nH]c4ccccc34)cc2)c1 was read as TAAR1 agonist 7 and TAAR1 antag 32.
O=C(CCc1ccccc1)NC(NC(=S)Nc1cccc(Cl)c1)C(Cl)(Cl)Cl (stereo unspecified) was read as DAGLB inhibitor -3, TAAR1 agonist 13, GPR7 antagonist -9, TAAR1 antag 5, MPTP block 94* and MPTP counter 78*.
`O=C(NCCNC(=O)c1cc(OCC(F)(F)F)ccc1OCC(F)(F)F)Nc1ccc(OC(F)(F)F)cc1` gave DAGLB inhibitor -2, TAAR1 agonist 12, GPR7 antagonist -6, TAAR1 antag 13, MPTP block 80* and MPTP counter 84*.
Cn1cc(CN2CCN(c3ccccc3)CC2)c2ccccc21 was read as DAGLB inhibitor 1, TAAR1 agonist 15, GPR7 antagonist -2, TAAR1 antag -2, MPTP block 61*, MPTP counter -10, MPTP abs DR inactive and MPTP counter DR >80.
Screening COc1ccc(OC)c(-c2csc(NC(=O)CSc3ccc(Br)cc3)n2)c1 returned DAGLB inhibitor -5, TAAR1 agonist 2, GPR7 antagonist -1, TAAR1 antag -12 and MPTP block 39.
`Cc1ccc(C2C(C#N)=C(N)SC(N)=C2C#N)c(C)c1` gave DAGLB inhibitor -37, GPR7 antagonist -11, MPTP block 53* and MPTP counter 64*.
`CCCCCCCCCCCCCCCC[n+]1cccc2ccccc21` gave DAGLB inhibitor 8, TAAR1 agonist 35, GPR7 antagonist 11, TAAR1 antag 20, MPTP block 76* and MPTP counter 102*.
O=C1C(=NO)C(c2ccccc2)Oc2ccccc21 (stereo unspecified) was read as DAGLB inhibitor -2, TAAR1 agonist -3, TAAR1 antag -17 and MPTP block 0.
For O=C(NCc1ccc(Cl)cc1)C1=Cc2cc(Cl)ccc2OC1 the results were DAGLB inhibitor -12, TAAR1 agonist 2, GPR7 antagonist -8, TAAR1 antag 19, MPTP block 78* and MPTP counter 89*.
For N#Cc1c(NC(=O)CSc2nc(N)cc(=O)[nH]2)sc2c1CCCCCC2 the results were DAGLB inhibitor 2, TAAR1 agonist 17, GPR7 antagonist 3, TAAR1 antag -6, MPTP block 83* and MPTP counter 59*.
